Converted amounts (≈) assume the structure as drawn.
Columns and labels:
[1] = system: Mycobacterium tuberculosis; assay: Antimycobacterial activity against Mycobacterium tuberculosis H37Rv after 6 days by Microdilution Resazurin assay; format: functional; settings: 144 h
In short: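 M. tuberculosis H37Rv grown in 7H9 with 10% ADC enrichment. Two-fold serial dilutions from 500 to 0.9 µg/mL, using DMSO stocks, in 7H9. Incubated at 37 °C for 6 days, then 0.01% resazurin added and incubated a further 24 h. MIC is the lowest concentration preventing the blue-to-pink colour change. DMSO growth controls and isoniazid (1 µg/mL to 1 ng/mL) were included.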

[2] = system: Vero; assay: Cytotoxicity against african green monkey Vero cells assessed as cell growth after 48 hrs by hemocytometry; format: cell-based; settings: Chlorocebus sabaeus
In short: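 VERO cells grown in DMEM with 10% v/v FBS plus penicillin/streptomycin, 37 °C, humidified 5% CO2. Log-phase cells seeded in 24-well plates and allowed to attach 3 h. Compounds diluted in DMSO (final ≤0.4% v/v) and tested at 10^-8 to 10^-4 M. Cells counted after 48 h. Two experiments in duplicate; mean used to derive IC50.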

[3] = Selectivity index, ratio of IC50 for african green monkey VERO cells to MIC95 for Mycobacterium tuberculosis H37Rv; format: functional
In short: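 VERO cells grown in DMEM with 10% FBS at 37 °C and 5% CO2. Seeded at 2×10^4 cells/mL and allowed to attach for 3 h. Compounds added at 10^-8 to 10^-4 M (DMSO ≤0.4% v/v) and cells counted by hemocytometer after 48 h. IC50 from means of two experiments in duplicate. SI is VERO IC50 divided by the M. tuberculosis MIC95.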

[4] = system: Mycolicibacterium smegmatis; assay: Antimycobacterial activity against Mycobacterium smegmatis mc2155 assessed as inhibition of mycolic acid biosynthesis at 1 to 25 ug/ml after 15 mins; format: functional
In short: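 Cell-free assay on cell wall extracts from bacteria washed in phosphate buffer and disrupted at 0.8 kbar, using 500 µg extract protein. Buffer was 100 mM potassium phosphate pH 7.0 with 3 mM MgCl2, 7 mM KHCO3, 7 mM ATP and 0.7 mM CoASH. Compounds (5% v/v DMSO final) preincubated 15 min at 37 °C, then [1-14C]acetate added for 60 min at 37 °C. Reactions saponified and mycolate profiles run on TLC; % inhibition taken against control. Thiolactomycin was the reference, run at two concentrations.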

[5] = system: Mycolicibacterium smegmatis; assay: Antimycobacterial activity against Mycobacterium smegmatis; format: functional
[6] = system: Mycobacterium tuberculosis; assay: Antimycobacterial activity against Mycobacterium tuberculosis; format: functional

Structure (SMILES) | MIC95 [1] [µM] | IC50 [2] [µM] | Selectivity Index [3] | inhibition (INH) [4] [%] | MIC95 [5] [µg/mL] | MIC95 [6] [µg/mL]
CC(=O)c1ccc2oc3ccc4c(c3c2c1)CCC(C)(C)O4 | > 340 | – | – | – | – | –
CC1(C)C=Cc2c(ccc3oc4c(Cl)cccc4c23)O1 | 87.5 (≈ 24.9 µg/mL) | 100 | 1.2 | – | – | –
CC1(C)C=Cc2c(ccc3oc4cc(Br)ccc4c23)O1 | 37.5 (≈ 12.3 µg/mL) | – | 93.3 | – | – | –
CC1(C)C=Cc2c(ccc3oc4ccc(Cl)cc4c23)O1 | 353 (≈ 101 µg/mL) | 290 | 0.8 | – | – | –
CC1(C)C=Cc2c(ccc3oc4cccc(Cl)c4c23)O1 | 43.8 (≈ 12.5 µg/mL) | 100 | 2.3 | – | – | –
CC1(C)C=Cc2c(ccc3oc4c(O)cccc4c23)O1 | 23.5 (≈ 6.26 µg/mL) | 3.3 | 0.1 | – | – | –
CC1(C)C=Cc2c(ccc3oc4cc(O)ccc4c23)O1 | 23.5 (≈ 6.26 µg/mL) | 9.2 | 0.4 | – | – | –
CC1(C)C=Cc2c(ccc3oc4ccc(O)cc4c23)O1 | 47 (≈ 12.5 µg/mL) | 5 | 0.1 | – | – | –
CC1(C)C=Cc2c(ccc3oc4cccc(O)c4c23)O1 | 95 (≈ 25.3 µg/mL) | 9.1 | 0.1 | – | – | –
CC1(C)CCc2c(ccc3oc4ccc(O)cc4c23)O1 | 46.5 (≈ 12.5 µg/mL) | 18 | 0.4 | – | – | –
COc1cccc2c1oc1ccc3c(c12)C=CC(C)(C)O3 | 45 (≈ 12.6 µg/mL) | 100 | 2.2 | >60 | – | –
COc1ccc2c(c1)oc1ccc3c(c12)C=CC(C)(C)O3 | 89 (≈ 24.9 µg/mL) | 100 | 1.1 | >60 | – | –
COc1ccc2oc3ccc4c(c3c2c1)C=CC(C)(C)O4 | 45 (≈ 12.6 µg/mL) | 100 | 2.2 | >60 | – | –
COc1cccc2oc3ccc4c(c3c12)C=CC(C)(C)O4 | 45 (≈ 12.6 µg/mL) | 280 | 6.2 | >60 | – | –
COc1ccc2oc3cc4c(cc3c2c1)OC(C)(C)C=C4 | 89 (≈ 24.9 µg/mL) | – | 83.2 | – | – | –
CC1(C)C=Cc2c(ccc3c2oc2ccc4c(c23)C=CC(C)(C)O4)O1 | > 300 | – | – | – | – | –
CC1(C)C=Cc2c(ccc3oc4cc(-c5ccc6c(c5)oc5ccc7c(c56)C=CC(C)(C)O7)ccc4c23)O1 | > 200 | – | – | – | – | –
CC1(C)C=Cc2c(ccc3oc4ccncc4c23)O1 | – | – | – | – | 8 (≈ 31.8 µM) | 16 (≈ 63.7 µM)
CC(=O)c1ccc2oc3ccc4c(c3c2c1)C=CC(C)(C)O4 | > 1710 | – | – | – | – | –
CC1(C)C=Cc2c(ccc3oc4ccccc4c23)O1 | 100 (≈ 25 µg/mL) | 320 | 3.2 | – | – | –
COc1cccc2c1C(=O)c1c(O)c3c(c(O)c1C2=O)C[C@@](O)(C(=O)CO)C[C@@H]3O[C@H]1C[C@H](N)[C@H](O)[C@H](C)O1 [DOXORUBICIN] | – | 3.6 | – | – | – | –
NNC(=O)c1ccncc1 [ISONIAZID] | 1.8 (≈ 0.247 µg/mL) | > 100 | – | – | – | –

Source: ChEMBL document CHEMBL1629514, “Synthesis, biological activity, and evaluation of the mode of action of novel antitubercular benzofurobenzopyrans substituted on A ring” (Eur J Med Chem, 2010)
